{"data": "Results of several laboratories", "CHEK2": "Serine/threonine-protein kinase Chk2 (CHEK2, Homo sapiens, UniProt O96017)", "note": "Each line is one published result; the experiments were not run side by side."}
{"Compound": "Cc1ccc(C(=O)NCc2ccsc2)cc1C#Cc1cn(C(C)C)c2ncnc(N)c12", "target": "CHEK2", "read-out": "enzyme activity", "action": "inhibitor", "concentration": "1 µM", "quantity": "activity vs control", "value": "109%"}
{"Compound": "CC(=O)N1CCC(c2ccc(C(=O)NC3=NCCN3)cc2C(F)(F)F)CC1", "target": "CHEK2", "read-out": "cell-free assay", "method": "competition with immobilised ligand", "concentration": "1 µM", "quantity": "remaining binding", "value": "100%"}
{"Compound": "Cn1c2c(c3ccc(Cl)c(Cl)c31)C(C#N)C1(CCNCC1)NC2=O (racemic)", "target": "CHEK2", "read-out": "thermal stability", "method": "DSF", "concentration": "10 µM", "quantity": "ΔTm", "value": "0.2 °C"}
{"Compound": "Nc1ncnc2occ(-c3ccc(NC(=O)Nc4cc(C(F)(F)F)ccc4F)cc3)c12", "target": "CHEK2", "read-out": "cell-free assay", "action": "inhibitor", "concentration": "20 µM", "quantity": "remaining signal", "value": "13%"}
{"Compound": "Cc1ccc(Nc2nccc(N(C)c3ccc4c(C)n(C)nc4c3)n2)cc1S(N)(=O)=O", "target": "Serine/threonine-protein kinase Chk2 (CHEK2, Homo sapiens, UniProt O96017, R145W)", "read-out": "enzyme activity", "action": "inhibitor", "concentration": "10 µM", "quantity": "inhibition", "value": "28%"}
{"Compound": "COc1cc(Nc2c(C#N)cnc3cc(OCCCN4CCN(C)CC4)c(OC)cc23)c(Cl)cc1Cl", "target": "CHEK2", "read-out": "cell-free assay", "concentration": "0.5 µM", "quantity": "remaining signal", "value": "21.7%"}
{"Compound": "CN1CCC2(CC1)NC(=O)c1c(c3ccc(Cl)c(Cl)c3n1C)C2C#N (racemic)", "target": "CHEK2", "read-out": "thermal stability", "method": "DSF", "concentration": "10 µM", "quantity": "ΔTm", "value": "-0.3 °C"}
{"Compound": "CC(=O)C1=C(C)N(c2cccc(C(F)(F)F)c2)C(=O)N[C@@H]1c1ccc(C#N)nc1", "target": "CHEK2", "read-out": "cell-free assay", "method": "competition with immobilised ligand", "concentration": "1 µM", "quantity": "remaining binding", "value": "85.6%"}
{"Compound": "Cn1c2c(Cl)c(Cl)ccc2c2cc(N)[nH]c(=O)c21", "target": "CHEK2", "read-out": "thermal stability", "method": "DSF", "concentration": "10 µM", "quantity": "ΔTm", "value": "0.1 °C"}
{"Compound": "CNC(=O)c1cc(Oc2ccc(NC(=O)Nc3ccc(Cl)c(C(F)(F)F)c3)cc2)ccn1", "target": "CHEK2", "read-out": "enzyme activity", "action": "inhibitor", "concentration": "10 µM", "quantity": "inhibition", "value": "6%"}
{"Compound": "Cc1cc(NC(=O)c2cccc3cc(-c4cccc5[nH]nc(N)c45)ccc23)ccc1F", "target": "CHEK2", "read-out": "enzyme activity", "action": "inhibitor", "concentration": "0.1 µM", "quantity": "activity vs control", "value": "102%"}
{"Compound": "Cc1ccc(NC(=O)c2ccc(C)c(C(F)(F)F)c2)cc1C#Cc1nn(C2CCC(O)CC2)c2ncnc(N)c12 (centres unmarked)", "target": "CHEK2", "read-out": "cell-free assay", "concentration": "10 µM", "quantity": "remaining signal", "value": "111%"}
{"Compound": "CO[C@@H](C)c1c(Nc2ccc([C@H](N(C)C(=O)C3CCS(=O)(=O)CC3)C(F)(F)F)cc2)cnc2cc(Cl)nn12", "target": "CHEK2", "read-out": "cell-free assay", "method": "competition with immobilised ligand", "concentration": "1 µM", "quantity": "remaining binding", "value": "90%"}
{"Compound": "CCN(CC)CCNC(=O)c1c(C)[nH]c(/C=C2\\C(=O)Nc3ccc(F)cc32)c1C", "target": "CHEK2", "read-out": "cell-free assay", "concentration": "0.5 µM", "quantity": "remaining signal", "value": "7.13%"}
{"Compound": "O=C(Nc1cccnn1)N1CC(C/C=C/c2cncc(Oc3ccc(C(F)(F)F)cn3)n2)C1", "target": "CHEK2", "read-out": "cell-free assay", "method": "competition with immobilised ligand", "concentration": "1 µM", "quantity": "remaining binding", "value": "100%"}
{"Compound": "Cn1c2c(c3ccc(Cl)c(Cl)c31)C(C#N)C(C)(C)NC2=O (centres unmarked)", "target": "CHEK2", "read-out": "thermal stability", "method": "DSF", "concentration": "10 µM", "quantity": "ΔTm", "value": "0.2 °C"}
{"Compound": "CN([C@@H]1CCc2c(CC(=O)O)c3ccccc3n2C1)S(=O)(=O)c1ccc(F)cc1", "target": "CHEK2", "read-out": "cell-free assay", "method": "competition with immobilised ligand", "concentration": "1 µM", "quantity": "remaining binding", "value": "100%"}
{"Compound": "C[S+]([O-])c1ccc(-c2nc(-c3ccncc3)c(-c3ccc(F)cc3)[nH]2)cc1 (centres unmarked)", "target": "CHEK2", "read-out": "cell-free assay", "concentration": "0.5 µM", "quantity": "remaining signal", "value": "99.6%"}
{"Compound": "CCCOc1ccc([C@H]2[C@H](C(=O)O)[C@@H](c3ccc4c(c3)OCO4)CN2CC(=O)Nc2c(CC)cccc2CC)cc1", "target": "CHEK2", "read-out": "cell-free assay", "method": "competition with immobilised ligand", "concentration": "1 µM", "quantity": "remaining binding", "value": "88%"}
{"Compound": "CN(C)C1CCN(CC#Cc2nn(C3CCCC3)c3nc(NCc4ccccc4)ncc23)C1 (centres unmarked)", "target": "CHEK2", "read-out": "enzyme activity", "action": "inhibitor", "method": "FRET", "concentration": "0.1 µM", "quantity": "inhibition", "value": "6%"}
